Measurements reported in ChEMBL document CHEMBL1129275, “Synthesis and in vitro and in vivo characteristics of an iodinated analogue of the beta-adrenoceptor antagonist carazolol” (J Med Chem, 1996).

Legend:
Oryctolagus cuniculus [1] = assay: Cerebral biodistribution pattern of [123I]- ligand was evaluated in hypothalamus of anesthetized rabbit after Intravenous injection of 50 uCi after 5 min; assay type: ADME, organism-based; conditions: in vivo
Method in brief: (§1)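 Male New Zealand white rabbits (2.5–3.5 kg), anesthetized with xylazine 5 mg/kg plus ketamine 30 mg/kg im, given 50 µCi radioligand (specific activity >5000 Ci/mmol) iv via ear vein. Euthanized at set times by pentobarbital 200 mg/kg im, n = 3/time point. Organs removed and weighed, gamma-counted, decay/weight corrected; expressed as % ID x kg body weight/g tissue, mean ± SEM.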

Oryctolagus cuniculus [2] = assay: Biodistribution pattern of [123I]- ligand was evaluated in intestine of anesthetized rabbit after Intravenous injection of 50 uCi after 4 hr; assay type: ADME, organism-based; conditions: in vivo
Method in brief: (§2)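 Male New Zealand white rabbits, 2.5–3.5 kg, anesthetized with 5 mg/kg xylazine plus 30 mg/kg ketamine im. Each received 50 uCi radioligand (specific activity > 5000 Ci/mmol) iv via ear vein. Animals were killed with 200 mg/kg pentobarbital im at the set time. Blood was drawn by intracardiac puncture and organs weighed. Gamma counting was decay-corrected, expressed as %ID x kg body weight/g tissue, mean ± SEM, n = 3/time point.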

Oryctolagus cuniculus [3] = assay: Biodistribution pattern of [123I]- ligand was evaluated in left atrial muscle of anesthetized rabbit after Intravenous injection of 50 uCi after 2 hr; assay type: ADME, organism-based, Muscle tissue; conditions: in vivo; method in brief: as §2
Oryctolagus cuniculus [4] = assay: Biodistribution pattern of [123I]- ligand was evaluated in left atrial muscle of anesthetized rabbit after Intravenous injection of 50 uCi after 4 hr; assay type: ADME, organism-based, Muscle tissue; conditions: in vivo; method in brief: as §2
Oryctolagus cuniculus [5] = assay: Biodistribution pattern of [123I]- ligand was evaluated in left atrial muscle of anesthetized rabbit after Intravenous injection of 50 uCi after 6 hr; assay type: ADME, organism-based, Muscle tissue; conditions: in vivo; method in brief: as §2
Oryctolagus cuniculus [6] = assay: Biodistribution pattern of [123I]- ligand was evaluated in left ventricular muscle of anesthetized rabbit after Intravenous injection of 50 uCi after 30 min; assay type: ADME, organism-based, Muscle tissue; conditions: in vivo, 0.5 h; method in brief: as §2
Oryctolagus cuniculus [7] = assay: Biodistribution pattern of [123I]- ligand was evaluated in right atrial muscle of anesthetized rabbit after Intravenous injection of 50 uCi after 6 hr; assay type: ADME, organism-based, Muscle tissue; conditions: in vivo; method in brief: as §1
Oryctolagus cuniculus [8] = assay: Biodistribution pattern of [123I]- ligand was evaluated in right ventricular muscle of anesthetized rabbit after Intravenous injection of 50 uCi after 24 hr; assay type: ADME, organism-based, Muscle tissue; conditions: in vivo; method in brief: as §1
Oryctolagus cuniculus [9] = assay: Biodistribution pattern of [123I]- ligand was evaluated in right ventricular muscle of anesthetized rabbit after Intravenous injection of 50 uCi after 2 hr; assay type: ADME, organism-based, Muscle tissue; conditions: in vivo; method in brief: as §1
Oryctolagus cuniculus [10] = assay: Cerebral biodistribution pattern of [123I]- ligand was evaluated in pituitary gland of anesthetized rabbit after Intravenous injection of 50 uCi after 6 hr; assay type: ADME, organism-based; conditions: in vivo; method in brief: as §1
Oryctolagus cuniculus [11] = assay: Cerebral biodistribution pattern of [123I]- ligand was evaluated in striatum of anesthetized rabbit after Intravenous injection of 50 uCi after 1 hr; assay type: ADME, organism-based; conditions: in vivo; method in brief: as §1
Oryctolagus cuniculus [12] = assay: Cerebral biodistribution pattern of [123I]- ligand was evaluated in thalamus of anesthetized rabbit after Intravenous injection of 50 uCi after 2 hr; assay type: ADME, organism-based; conditions: in vivo; method in brief: as §1
Oryctolagus cuniculus [13] = assay: Biodistribution pattern of [123I]- ligand was evaluated in left ventricular muscle of anesthetized rabbit after Intravenous injection of 50 uCi after 5 min; assay type: ADME, organism-based, Muscle tissue; conditions: in vivo; method in brief: as §2
Oryctolagus cuniculus [14] = assay: Biodistribution pattern of [123I]- ligand was evaluated in lung of anesthetized rabbit after Intravenous injection of 50 uCi after 30 min; assay type: ADME, organism-based; conditions: in vivo, 0.5 h; method in brief: as §2
Oryctolagus cuniculus [15] = assay: Biodistribution pattern of [123I]- ligand was evaluated in lung of anesthetized rabbit after Intravenous injection of 50 uCi after 5 min; assay type: ADME, organism-based; conditions: in vivo; method in brief: as §2
Oryctolagus cuniculus [16] = assay: Biodistribution pattern of [123I]- ligand was evaluated in muscle of anesthetized rabbit after Intravenous injection of 50 uCi after 1 hr; assay type: ADME, organism-based, Muscle tissue; conditions: in vivo; method in brief: as §2
Oryctolagus cuniculus [17] = assay: Biodistribution pattern of [123I]- ligand was evaluated in muscle of anesthetized rabbit after Intravenous injection of 50 uCi after 2 hr; assay type: ADME, organism-based, Muscle tissue; conditions: in vivo; method in brief: as §2
Oryctolagus cuniculus [18] = assay: Biodistribution pattern of [123I]- ligand was evaluated in muscle of anesthetized rabbit after Intravenous injection of 50 uCi after 5 min; assay type: ADME, organism-based, Muscle tissue; conditions: in vivo; method in brief: as §1
Oryctolagus cuniculus [19] = assay: Biodistribution pattern of [123I]- ligand was evaluated in left ventricular muscle of anesthetized rabbit after Intravenous injection of 50 uCi after 1 hr; assay type: ADME, organism-based, Muscle tissue; conditions: in vivo; method in brief: as §2
Oryctolagus cuniculus [20] = assay: Cerebral biodistribution pattern of [123I]- ligand was evaluated in frontal cortex of anesthetized rabbit after Intravenous injection of 50 uCi after 24 hr; assay type: ADME, organism-based; conditions: in vivo; method in brief: as §1
Oryctolagus cuniculus [21] = assay: Cerebral biodistribution pattern of [123I]- ligand was evaluated in frontal cortex of anesthetized rabbit after Intravenous injection of 50 uCi after 2 hr; assay type: ADME, organism-based; conditions: in vivo; method in brief: as §1
Oryctolagus cuniculus [22] = assay: Cerebral biodistribution pattern of [123I]- ligand was evaluated in frontal cortex of anesthetized rabbit after Intravenous injection of 50 uCi after 5 min; assay type: ADME, organism-based; conditions: in vivo; method in brief: as §1
Oryctolagus cuniculus [23] = assay: Cerebral biodistribution pattern of [123I]- ligand was evaluated in hypothalamus of anesthetized rabbit after Intravenous injection of 50 uCi after 1 hr; assay type: ADME, organism-based; conditions: in vivo; method in brief: as §1
Oryctolagus cuniculus [24] = assay: Cerebral biodistribution pattern of [123I]- ligand was evaluated in hypothalamus of anesthetized rabbit after Intravenous injection of 50 uCi after 2 hr; assay type: ADME, organism-based; conditions: in vivo; method in brief: as §1
Oryctolagus cuniculus [25] = assay: Cerebral biodistribution pattern of [123I]- ligand was evaluated in hypothalamus of anesthetized rabbit after Intravenous injection of 50 uCi after 30 min; assay type: ADME, organism-based; conditions: in vivo, 0.5 h; method in brief: as §1
Oryctolagus cuniculus [26] = assay: Cerebral biodistribution pattern of [123I]- ligand was evaluated in pituitary gland of anesthetized rabbit after Intravenous injection of 50 uCi after 24 hr; assay type: ADME, organism-based; conditions: in vivo; method in brief: as §1
Oryctolagus cuniculus [27] = assay: Biodistribution pattern of [123I]- ligand was evaluated in blood of anesthetized rabbit after Intravenous injection of 50 uCi after 24 hr; assay type: ADME, organism-based; conditions: in vivo; method in brief: as §2
Oryctolagus cuniculus [28] = assay: Biodistribution pattern of [123I]- ligand was evaluated in blood of anesthetized rabbit after Intravenous injection of 50 uCi after 4 hr; assay type: ADME, organism-based; conditions: in vivo; method in brief: as §2
Oryctolagus cuniculus [29] = assay: Biodistribution pattern of [123I]- ligand was evaluated in fat of anesthetized rabbit after Intravenous injection of 50 uCi after 6 hr; assay type: ADME, organism-based, Adipose tissue; conditions: in vivo; method in brief: as §2
Oryctolagus cuniculus [30] = assay: Biodistribution pattern of [123I]- ligand was evaluated in fat of anesthetized rabbit after Intravenous injection of 50 uCi after 1 hr; assay type: ADME, organism-based, Adipose tissue; conditions: in vivo; method in brief: as §2
Oryctolagus cuniculus [31] = assay: Biodistribution pattern of [123I]- ligand was evaluated in fat of anesthetized rabbit after Intravenous injection of 50 uCi after 2 hr; assay type: ADME, organism-based, Adipose tissue; conditions: in vivo; method in brief: as §2
Oryctolagus cuniculus [32] = assay: Biodistribution pattern of [123I]- ligand was evaluated in spleen of anesthetized rabbit after Intravenous injection of 50 uCi after 1 hr; assay type: ADME, organism-based; conditions: in vivo; method in brief: as §1
Oryctolagus cuniculus [33] = assay: Biodistribution pattern of [123I]- ligand was evaluated in spleen of anesthetized rabbit after Intravenous injection of 50 uCi after 24 hr; assay type: ADME, organism-based; conditions: in vivo; method in brief: as §1
Oryctolagus cuniculus [34] = assay: Biodistribution pattern of [123I]- ligand was evaluated in spleen of anesthetized rabbit after Intravenous injection of 50 uCi after 4 hr; assay type: ADME, organism-based; conditions: in vivo; method in brief: as §1
Oryctolagus cuniculus [35] = assay: Biodistribution pattern of [123I]- ligand was evaluated in liver of anesthetized rabbit after Intravenous injection of 50 uCi after 6 hr; assay type: ADME, organism-based; conditions: in vivo; method in brief: as §2
Oryctolagus cuniculus [36] = assay: Biodistribution pattern of [123I]- ligand was evaluated in lung of anesthetized rabbit after Intravenous injection of 50 uCi after 24 hr; assay type: ADME, organism-based; conditions: in vivo; method in brief: as §2
Oryctolagus cuniculus [37] = assay: Cerebral biodistribution pattern of [123I]- ligand was evaluated in cerebellum of anesthetized rabbit after Intravenous injection of 50 uCi after 24 hr; assay type: ADME, organism-based; conditions: in vivo; method in brief: as §1
Oryctolagus cuniculus [38] = assay: Biodistribution pattern of [123I]- ligand was evaluated in intestine of anesthetized rabbit after Intravenous injection of 50 uCi after 5 min; assay type: ADME, organism-based; conditions: in vivo; method in brief: as §2

Which results are given for `CC(C)(/C=C/I)NC[C@H](O)COc1cccc2[nH]c3ccccc3c12`?
ID x kg of body weight/g of tissue (Oryctolagus cuniculus [1]): 0.25%; ID x kg of body weight/g of tissue (Oryctolagus cuniculus [2]): 0.06%; ID x kg of body weight/g of tissue (Oryctolagus cuniculus [3]): 0.17%; ID x kg of body weight/g of tissue (Oryctolagus cuniculus [4]): 0.11%; ID x kg of body weight/g of tissue (Oryctolagus cuniculus [5]): 0.1%; ID x kg of body weight/g of tissue (Oryctolagus cuniculus [6]): < 0.26%; ID x kg of body weight/g of tissue (Oryctolagus cuniculus [7]): 0.07%; ID x kg of body weight/g of tissue (Oryctolagus cuniculus [8]): 0.02%; ID x kg of body weight/g of tissue (Oryctolagus cuniculus [9]): 0.18%; ID x kg of body weight/g of tissue (Oryctolagus cuniculus [10]): 0.06%; ID x kg of body weight/g of tissue (Oryctolagus cuniculus [11]): 0.07%; ID x kg of body weight/g of tissue (Oryctolagus cuniculus [12]): 0.05%; ID x kg of body weight/g of tissue (Oryctolagus cuniculus [13]): 0.52%; ID x kg of body weight/g of tissue (Oryctolagus cuniculus [14]): < 1.74%; ID x kg of body weight/g of tissue (Oryctolagus cuniculus [15]): 5.75%; ID x kg of body weight/g of tissue (Oryctolagus cuniculus [16]): 0.07%; ID x kg of body weight/g of tissue (Oryctolagus cuniculus [17]): 0.05%; ID x kg of body weight/g of tissue (Oryctolagus cuniculus [18]): 0.08%; ID x kg of body weight/g of tissue (Oryctolagus cuniculus [19]): 0.2%; ID x kg of body weight/g of tissue (Oryctolagus cuniculus [20]): 0.01%; ID x kg of body weight/g of tissue (Oryctolagus cuniculus [21]): 0.09%; ID x kg of body weight/g of tissue (Oryctolagus cuniculus [22]): 0.27%; ID x kg of body weight/g of tissue (Oryctolagus cuniculus [23]): 0.06%; ID x kg of body weight/g of tissue (Oryctolagus cuniculus [24]): 0.05%; ID x kg of body weight/g of tissue (Oryctolagus cuniculus [25]): 0.09%; ID x kg of body weight/g of tissue (Oryctolagus cuniculus [26]): 0.03%; ID x kg of body weight/g of tissue (Oryctolagus cuniculus [27]): 0.01%; ID x kg of body weight/g of tissue (Oryctolagus cuniculus [28]): 0.01%; ID x kg of body weight/g of tissue (Oryctolagus cuniculus [29]): 0.02%; ID x kg of body weight/g of tissue (Oryctolagus cuniculus [30]): 0.06%; ID x kg of body weight/g of tissue (Oryctolagus cuniculus [31]): 0.04%; ID x kg of body weight/g of tissue (Oryctolagus cuniculus [32]): 0.28%; ID x kg of body weight/g of tissue (Oryctolagus cuniculus [33]): 0.03%; ID x kg of body weight/g of tissue (Oryctolagus cuniculus [34]): 0.1%; ID x kg of body weight/g of tissue (Oryctolagus cuniculus [35]): 0.03%; ID x kg of body weight/g of tissue (Oryctolagus cuniculus [36]): 0.18%; ID x kg of body weight/g of tissue (Oryctolagus cuniculus [37]): 0.07%; ID x kg of body weight/g of tissue (Oryctolagus cuniculus [38]): 0.16%
